Compound activity deposited in PubChem BioAssay by several laboratories.
M1 antag: antagonists of rat M1 muscarinic receptor | B-score at 10 µM | Muscarinic acetylcholine receptor M1 (Rattus norvegicus), P08482 | CHO-M1 cells, Fluo-4 calcium, ACh EC80 antagonist mode; active compounds read low | actives 3.4% (n = 64,000);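 active means calcium fluorescence response, raw or row-and-column corrected B-score, differing from the plate sample mean either way at a set confidence level, mostly lower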
Target sequence (P08482 whole entry, looked up): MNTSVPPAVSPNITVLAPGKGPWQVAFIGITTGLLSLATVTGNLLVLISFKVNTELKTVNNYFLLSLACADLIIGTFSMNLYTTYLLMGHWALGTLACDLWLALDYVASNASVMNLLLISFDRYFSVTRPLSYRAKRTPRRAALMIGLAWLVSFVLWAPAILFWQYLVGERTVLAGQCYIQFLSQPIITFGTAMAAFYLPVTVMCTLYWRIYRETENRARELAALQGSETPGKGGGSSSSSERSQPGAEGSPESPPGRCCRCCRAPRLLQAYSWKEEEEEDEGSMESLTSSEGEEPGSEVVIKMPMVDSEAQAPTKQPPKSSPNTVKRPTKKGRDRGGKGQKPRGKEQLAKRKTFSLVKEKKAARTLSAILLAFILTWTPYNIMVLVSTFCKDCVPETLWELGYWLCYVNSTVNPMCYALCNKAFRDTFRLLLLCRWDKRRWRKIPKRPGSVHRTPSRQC
S1P3 ag: human S1P3 receptor agonists, primary screen, cell-based, primary and confirmation, NFAT-BLA reporter; actives 0.1% (n = 60,000); Sphingosine 1-phosphate receptor 3 (Homo sapiens), Q99500; AID 373, 2006; activation, % at 4.5 µM; S1P3 NFAT-BLA reporter cells, agonism, FRET ratio; relative to 1 µM S1P, basal subtracted;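 active means activation above the screen-wide mean plus 3 SD, cut at about 4.5% in these data, passing the limit was not always enough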
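Measure – % activation relative to 1 µM S1P (100%), per plate · System – stable CHO line with human S1P3, Gα16, NFAT-BLA reporter · Timing – cells plated overnight, compound 4 h 37 °C, substrate 2 h RT · Technique – fluorescent BLA substrate, ex 405 nm, em 460/535 nm ratio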
M1 ag: M1 muscarinic receptor agonists, primary screen, CHO-M1 cells, Fluo-4 calcium, agonist mode | Muscarinic acetylcholine receptor M1 | Fluo-4 calcium fluorescence; active compounds read high | B-score at 10 µM | actives 3% (n = 64,000) | AID 626, 2007;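 active means fluorescence rise, raw or as B-score row- and column-corrected plate score, outside the 99.7% band of its plate's samples, either direction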
S1P1 ag pot: S1P1 agonists and agonism potentiators, primary screen, cell-based, primary and confirmation screens, CRE-bla reporter | S1P1 CRE-bla cells, forskolin, beta-lactamase FRET, potentiator mode; S1P1 agonist co-added at EC20, 2 nM; 100% = saturating reference agonist, 0% = basal | activation, % at 9.5 µM | actives 0.57% (n = 56,000) | AID 449, 2006;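 active means activation above a cutoff set at the mean activation of all tested compounds plus 3 SD, cut at about 54% in these data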;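 further: forskolin at 4 µM as EC80 and the EC20 agonist is SEW2871; 100% = SEW2871 at its EC100 plus forskolin at EC80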
D1 mod: D1 CRE-luciferase signal change, two-sided – cell-based, HEK293 D1, dopamine EC30, D1 allosteric modulator project, primary screen; dopamine EC30 potentiation; actives deviate in either direction; B-score at 10 µM; actives 5.9% (n = 58,000); AID 641, 2007;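 active means luminescence count or its row- and column-corrected plate score outside the 99.7% band of the plate's sample wells, on either side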
The depositor's hits bear a star; . = no result given. In the library only some 11% were active in any assay of this set; here they are far more common.

SMILES | M1 antag | S1P3 ag | M1 ag | S1P1 ag pot | D1 mod
Cc1cc(/C=N/n2cnnc2)c(C)n1-c1ccc(OCc2ccccc2F)cc1 | -0.95 | -1.1 | 0.146 | 141.7* | -2.53
COCCn1c(SCc2c(F)cccc2Cl)nc2c1c(=O)[nH]c(=O)n2C | 0.0236 | -3.2 | 0.179 | 11.5 | 1.32
O=C(CN1C(=O)CCC1=O)Nc1nc(-c2ccc(Cl)s2)cs1 | -0.312 | 0.4 | 0.247 | 14.1 | -0.752
CC(C)CC(=O)Nc1nnn(C)n1 | -0.167 | -1.1 | 0.796 | -11.8 | 0.334
COc1ccc2c(=O)c(-c3nc(C)cs3)coc2c1 | 0.906 | 0.6 | 1.09 | 4.3 | -5.93*
Cn1nc(-c2ccc(Cl)cc2)c2cc(C(=O)N3CCCC3)sc21 | 0.492 | -0.3 | -0.0169 | -76.9 | -3.2*
Cc1ccc(-c2nc(CS(=O)CC(=O)NCCC(C)C)c(C)o2)cc1 (stereo not given) | -0.293 | -0.3 | -0.162 | -31.8 | -0.273
COCCn1c(COc2cccc(OC)c2)nnc1SCC(=O)N1CCOCC1 | 0.121 | 0.0 | -0.0822 | 1.9 | -0.487
Clc1ccc(CSc2nnc(-c3ccncc3)o2)c(Cl)c1 | 0.00376 | 0.8 | 0.0716 | 76.0* | 0.0278
Cc1oc2cc(O)cc(O)c2c(=O)c1-c1ccc2c(c1)OCCCO2 | 0.446 | -0.7 | -0.894 | 92.8* | 0.572
Cc1ccc(C(=O)Nc2nc3ccc(S(C)(=O)=O)cc3s2)s1 | -0.237 | 0.3 | 0.781 | 38.3 | -1.76
C=CCn1c(Br)nc2c1c(=O)n(C)c(=O)n2C | -0.346 | -0.4 | -0.389 | -9.3 | 0.236
O=S(=O)(Nc1ccc2c(c1)OCCO2)c1ccc2oc3ccccc3c2c1 | -0.0117 | 0.4 | 0.293 | 71.6* | -1.11
O=C(Nc1ccc(N2CCCC2)c(Cl)c1)c1ccc(Br)o1 | -0.104 | -1.0 | 0.374 | 96.6* | -1.18
CCOC(=O)Cc1c(C)c2ccc(N(CC)CC)cc2oc1=O | 0.88 | 2.8 | -0.468 | -24.7 | -0.527
COc1ccc(N2CCN(C(=O)c3ccc(OCC4CCCO4)cc3)CC2)cc1 (stereo not given) | -0.278 | -0.2 | -0.612 | -50.2 | -0.437
CCCCCCNC(=O)C(C#N)c1nc2ccccc2nc1N1CCCC1 (stereo not given) | 1.14* | -2.0 | -0.0989 | 22.0 | -1.06
CCCCC(=O)NC(Nc1nc(C2CC2)cs1)(C(=O)OCC)C(F)(F)F (stereo not given) | -2.25 | 5.3* | 0.931 | -19.5 | -0.47
Cc1ccc(Cl)c(OCC(=O)Nc2ccc3c(c2)OCCO3)c1 | -0.308 | -0.4 | 4.32* | -2.3 | -0.783
CCn1c(=O)cc(SCC(=O)NCCCN2CCN(c3ccc(F)cc3)CC2)c2ccccc21 | -1.96 | . | -0.143 | . | -3.66*
COc1c2occc2c(OC)c2c(=O)cc(C(F)(F)C(F)(F)F)oc12 | 0.405 | -0.3 | 1.06 | -12.9 | 1.14
COCCN1Cc2cccc(C(=O)Nc3ccc(S(=O)(=O)N4CCCCC4)cc3)c2C1=O | . | 0.4 | . | -3.0 | 6.76*
CCn1nnc(NC(=O)c2cccnc2)n1 | 0.775* | -1.6 | -0.956 | -1.7 | 0.00483
CCc1nnc(NC(=O)c2cc3c(s2)CCCCC3)s1 | 0.635 | . | -0.267 | . | -2.42*
Cc1ccc(OCc2nnc(SCC(=O)c3ccccc3)n2Cc2ccco2)cc1 | 0.0371 | -1.0 | -0.433 | 9.7 | 0.327
C/C=C/c1ccc(Oc2nnnn2-c2ccc(C(N)=O)cc2)c(OC)c1 | -0.129 | -1.1 | -0.784 | 18.9 | -6.5*
CC1(C)Cc2c(sc3c4nnnn4c4nnnn4c23)CO1 | -0.00279 | -3.2 | 1.45 | -0.1 | .
Cn1c(=O)c2c3c(sc2n2c(SCc4ccc5c(c4)OCO5)nnc12)COC(C)(C)C3 | -0.602 | -0.6 | -0.644 | -11.2 | 0.821
COc1ccc(-c2cc(C(F)(F)F)n3nc(C(=O)N4CCCC4)cc3n2)cc1 | 1.78* | -0.7 | -0.721 | . | 0.603
Nc1cccc2c1C(=O)N(c1ccccc1)C2=O | -0.372 | 0.2 | 69.7* | 30.4 | 2.54
